We go through 8 molecules from ChEMBL document CHEMBL3861996, “Arylsulfonamide derivatives of (aryloxy)ethyl pyrrolidines and piperidines as α1-adrenergic receptor antagonist with uro-selective activity” (Bioorg Med Chem, 2016).

The target in the first assay is T1, Adrenergic receptor alpha-1 (Rattus norvegicus, UniProt P15823+P23944+P43140).
T1 sequence (P15823 whole entry): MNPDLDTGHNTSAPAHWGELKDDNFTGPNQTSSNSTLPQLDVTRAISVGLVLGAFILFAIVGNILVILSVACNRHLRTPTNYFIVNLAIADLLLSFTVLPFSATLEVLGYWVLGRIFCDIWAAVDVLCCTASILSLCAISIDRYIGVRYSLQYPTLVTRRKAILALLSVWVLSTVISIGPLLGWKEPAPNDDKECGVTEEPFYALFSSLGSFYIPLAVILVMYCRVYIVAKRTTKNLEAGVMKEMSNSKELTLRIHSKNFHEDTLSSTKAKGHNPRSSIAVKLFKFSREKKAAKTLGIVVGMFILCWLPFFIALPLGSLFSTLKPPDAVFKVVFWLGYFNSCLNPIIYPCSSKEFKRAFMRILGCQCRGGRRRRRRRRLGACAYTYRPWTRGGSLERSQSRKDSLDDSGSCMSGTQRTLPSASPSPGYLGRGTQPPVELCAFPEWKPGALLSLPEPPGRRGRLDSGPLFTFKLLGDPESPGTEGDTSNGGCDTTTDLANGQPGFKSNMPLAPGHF
T1 sequence (P23944 whole entry): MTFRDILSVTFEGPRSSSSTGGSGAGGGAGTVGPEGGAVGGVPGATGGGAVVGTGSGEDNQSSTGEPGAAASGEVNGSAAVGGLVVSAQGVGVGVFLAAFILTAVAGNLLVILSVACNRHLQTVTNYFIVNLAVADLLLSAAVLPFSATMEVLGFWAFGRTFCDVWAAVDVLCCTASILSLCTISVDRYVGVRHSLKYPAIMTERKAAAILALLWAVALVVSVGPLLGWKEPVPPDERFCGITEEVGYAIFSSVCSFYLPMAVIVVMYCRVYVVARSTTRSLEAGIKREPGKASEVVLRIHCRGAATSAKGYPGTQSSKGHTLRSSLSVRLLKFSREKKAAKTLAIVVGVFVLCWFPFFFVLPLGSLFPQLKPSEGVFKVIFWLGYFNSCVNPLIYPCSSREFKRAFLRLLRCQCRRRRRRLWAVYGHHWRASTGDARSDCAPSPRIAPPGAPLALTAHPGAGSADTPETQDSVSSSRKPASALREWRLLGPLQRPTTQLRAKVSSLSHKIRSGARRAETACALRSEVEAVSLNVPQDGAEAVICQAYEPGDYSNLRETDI
T1 sequence (P43140 whole entry): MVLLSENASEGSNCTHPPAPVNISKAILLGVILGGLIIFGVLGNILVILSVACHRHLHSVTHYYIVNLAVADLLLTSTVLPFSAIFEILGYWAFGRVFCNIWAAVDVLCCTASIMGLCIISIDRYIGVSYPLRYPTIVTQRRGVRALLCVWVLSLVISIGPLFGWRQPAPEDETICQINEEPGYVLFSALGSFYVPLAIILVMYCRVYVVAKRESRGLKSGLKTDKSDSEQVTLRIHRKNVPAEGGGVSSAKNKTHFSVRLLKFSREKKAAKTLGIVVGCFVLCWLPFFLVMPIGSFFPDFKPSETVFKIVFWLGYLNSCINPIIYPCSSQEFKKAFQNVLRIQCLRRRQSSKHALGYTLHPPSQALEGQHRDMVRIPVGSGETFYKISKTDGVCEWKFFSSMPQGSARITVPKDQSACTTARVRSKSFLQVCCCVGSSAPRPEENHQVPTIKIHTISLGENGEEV
Kind of assay: Displacement of [3H]-Prazosin from alpha1 adrenergic receptor in rat brain cerebral cortex membranes by liquid scintillation counting analysis. The format is cell membranes, Membrane. Put shortly: (§1)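 Rat cerebral cortex homogenized in ice-cold 50 mM Tris–HCl (pH 7.6), spun at 20,000 g for 20 min (0–4 °C), resuspended and spun again. Membranes incubated with 0.2 nM [3H]-prazosin (α1) or 2 nM [3H]-clonidine (α2) and seven to eight compound concentrations (10^-11 to 10^-4 M). Non-specific binding defined with 10 µM phentolamine (prazosin) or 10 µM clonidine (clonidine). Ended by GF/C filtration, counted by liquid scintillation. Run in duplicate; Ki from two independent experiments.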
Background: Loss of bound radioactivity is the signal in a displacement assay; it reports binding, not function.
For `CC(C)Oc1ccccc1OCCN1CCC(CNS(=O)(=O)c2ccc(F)cc2)CC1`, the inhibitory constant (Ki) turned out to be 77 nM.

As for `CC(C)Oc1ccccc1OCCN1CCC(CNS(=O)(=O)c2cc(Cl)ccc2F)CC1`, the Ki worked out at 133 nM.

As to `COc1ccccc1OCCN1CC[C@H](NS(=O)(=O)c2cc(Cl)ccc2F)C1`, the Ki came out at 214 nM. This Ki lies about 1.6-fold higher than the previous one.

`CC(C)Oc1ccccc1OCCN1CCC(CNS(=O)(=O)c2cncc3ccccc23)CC1` showed an inhibitory constant (Ki) of 67 nM. This Ki lies about 3.2-fold lower than the previous one.

On to `COc1ccccc1OCCN1CCC(NS(=O)(=O)c2cccc3cccnc23)CC1`, for which the Ki is reported as 93 nM.

Take `COc1ccccc1OCCN1CCC(NS(=O)(=O)c2cc(Cl)ccc2F)CC1`: the Ki amounted to 34 nM.

The molecule `CC(C)Oc1ccccc1OCCN1CC[C@H](NS(=O)(=O)c2cccc(Cl)c2F)C1` came in with an inhibitory constant (Ki) of 92 nM.

Turning to `CC(C)Oc1ccccc1OCCN1CC[C@@H](NS(=O)(=O)c2cccc(Cl)c2F)C1`, the Ki came out at 176 nM.

The target in another assay is T2, Adrenergic receptor alpha-2 (Rattus norvegicus, UniProt P22086+P19328+P22909).
T2 sequence (P22086 whole entry): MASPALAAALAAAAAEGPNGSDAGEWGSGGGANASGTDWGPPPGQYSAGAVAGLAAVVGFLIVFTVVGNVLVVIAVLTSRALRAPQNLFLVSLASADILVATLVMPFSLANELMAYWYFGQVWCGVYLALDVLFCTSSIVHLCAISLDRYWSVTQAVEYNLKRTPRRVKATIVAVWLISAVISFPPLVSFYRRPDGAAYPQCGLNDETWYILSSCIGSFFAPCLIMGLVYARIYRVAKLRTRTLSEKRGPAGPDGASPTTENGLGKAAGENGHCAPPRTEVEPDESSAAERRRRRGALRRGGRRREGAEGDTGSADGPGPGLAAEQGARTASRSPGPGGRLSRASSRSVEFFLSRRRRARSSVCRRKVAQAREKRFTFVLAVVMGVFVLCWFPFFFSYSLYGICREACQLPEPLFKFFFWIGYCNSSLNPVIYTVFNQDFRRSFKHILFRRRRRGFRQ
T2 sequence (P19328 whole entry): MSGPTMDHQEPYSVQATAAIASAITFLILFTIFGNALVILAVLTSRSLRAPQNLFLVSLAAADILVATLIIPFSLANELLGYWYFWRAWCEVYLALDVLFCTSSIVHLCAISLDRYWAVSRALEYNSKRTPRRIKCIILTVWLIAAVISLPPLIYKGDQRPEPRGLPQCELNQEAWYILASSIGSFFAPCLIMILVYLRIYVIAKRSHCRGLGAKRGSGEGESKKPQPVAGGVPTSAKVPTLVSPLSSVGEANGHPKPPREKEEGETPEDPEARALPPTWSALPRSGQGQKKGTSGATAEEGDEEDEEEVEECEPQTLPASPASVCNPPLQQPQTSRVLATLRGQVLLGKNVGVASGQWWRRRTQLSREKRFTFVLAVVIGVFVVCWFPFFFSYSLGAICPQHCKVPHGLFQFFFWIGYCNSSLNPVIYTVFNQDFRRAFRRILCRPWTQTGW
T2 sequence (P22909 whole entry): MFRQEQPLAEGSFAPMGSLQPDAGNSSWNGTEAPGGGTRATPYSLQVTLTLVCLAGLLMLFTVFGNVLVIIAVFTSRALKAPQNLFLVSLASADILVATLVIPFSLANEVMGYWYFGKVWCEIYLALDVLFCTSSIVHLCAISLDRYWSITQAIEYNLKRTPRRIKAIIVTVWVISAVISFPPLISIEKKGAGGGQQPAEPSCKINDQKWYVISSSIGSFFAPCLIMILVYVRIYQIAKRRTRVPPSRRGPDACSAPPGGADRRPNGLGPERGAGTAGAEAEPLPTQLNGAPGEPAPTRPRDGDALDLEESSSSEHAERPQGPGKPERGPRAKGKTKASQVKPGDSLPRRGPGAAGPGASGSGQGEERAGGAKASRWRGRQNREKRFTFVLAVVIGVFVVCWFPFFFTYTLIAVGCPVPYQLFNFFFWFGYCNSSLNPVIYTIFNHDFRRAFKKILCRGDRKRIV
The assay can be described thus: Displacement of [3H]-Clonidine from alpha2 adrenergic receptor in rat brain cerebral cortex membranes by liquid scintillation counting analysis. The format is cell membranes, Membrane. Put shortly: as §1
`CC(C)Oc1ccccc1OCCN1CCC(CNS(=O)(=O)c2ccc(F)cc2)CC1` gave a Ki of 416 nM. That is a sub-micromolar value.

As for `CC(C)Oc1ccccc1OCCN1CCC(CNS(=O)(=O)c2cc(Cl)ccc2F)CC1`, the inhibition constant (Ki) is given as 870 nM.

For the molecule `COc1ccccc1OCCN1CC[C@H](NS(=O)(=O)c2cc(Cl)ccc2F)C1`, the Ki is > 10000 nM.

`CC(C)Oc1ccccc1OCCN1CCC(CNS(=O)(=O)c2cncc3ccccc23)CC1` yielded a Ki of 578 nM.

The molecule `COc1ccccc1OCCN1CCC(NS(=O)(=O)c2cccc3cccnc23)CC1` yielded a Ki of 131 nM.

As to `COc1ccccc1OCCN1CCC(NS(=O)(=O)c2cc(Cl)ccc2F)CC1`, the Ki came to 129 nM.

Regarding `CC(C)Oc1ccccc1OCCN1CC[C@H](NS(=O)(=O)c2cccc(Cl)c2F)C1`, the Ki was > 10000 nM.

On to `CC(C)Oc1ccccc1OCCN1CC[C@@H](NS(=O)(=O)c2cccc(Cl)c2F)C1`, for which the Ki was found to be 378 nM.

The species entered for another assay is Rattus norvegicus. Kind of assay: Selectivity ratio of Ki for alpha2 adrenergic receptor in rat brain cerebral cortex membranes to Ki for alpha1 adrenergic receptor in rat brain cerebral cortex membranes. The format is cell membranes. Put shortly:
as §1
With `CC(C)Oc1ccccc1OCCN1CCC(CNS(=O)(=O)c2ccc(F)cc2)CC1`, the Ratio Ki was 5.

On to `CC(C)Oc1ccccc1OCCN1CCC(CNS(=O)(=O)c2cc(Cl)ccc2F)CC1`, for which the Ratio Ki stood at 7.

In the case of `CC(C)Oc1ccccc1OCCN1CCC(CNS(=O)(=O)c2cncc3ccccc23)CC1`, the Ratio Ki is 9.

In the case of `COc1ccccc1OCCN1CCC(NS(=O)(=O)c2cccc3cccnc23)CC1`, the Ratio Ki amounted to 1.

Consider `COc1ccccc1OCCN1CCC(NS(=O)(=O)c2cc(Cl)ccc2F)CC1`, for which the Ratio Ki amounted to 4.

With `CC(C)Oc1ccccc1OCCN1CC[C@H](NS(=O)(=O)c2cccc(Cl)c2F)C1`, the Ratio Ki is > 109.

Regarding `CC(C)Oc1ccccc1OCCN1CC[C@@H](NS(=O)(=O)c2cccc(Cl)c2F)C1`, the Ratio Ki worked out at 2.

Usually Ki stands for the dissociation constant of the complex between target and ligand, obtained from inhibition or displacement. Low values mean tighter binding, high ones weaker binding.
